Experimental data reported in ChEMBL document CHEMBL1141666, “Synthesis of novel substituted 1,3-diaryl propenone derivatives and their antimalarial activity in vitro” (Eur J Med Chem, 2008).
≈ marks a conversion by molar mass, not a printed value.

These compounds were tested on Plasmodium falciparum (assay: Antimalarial activity against asexual blood stage of Plasmodium falciparum 3D7 after 48 hrs by candle jar method). Details: 3D7, 48 h.
Assay type: functional, organism-based
Procedure, shortened: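 Asexual blood-stage parasites grown in B+ human erythrocytes, RPMI-1640 with 10% heat-inactivated pooled compatible serum; exposed to graded compound concentrations in triplicate, 48 h, 37 °C. Percent parasitemia inhibition versus controls from Giemsa-stained thin smears; IC50 from concentration-response curve.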
O=C(/C=C/c1ccc(Cl)cc1)c1ccc(N2CCCCC2)cc1 was tested, and the IC50 was 5.15 mg/L (≈ 15.8 µM). O=C(/C=C/c1ccc(Cl)cc1)c1ccc(N2CCCC2)cc1 gave an IC50 of 6.01 mg/L (≈ 19.3 µM). Work on O=C(/C=C/c1ccc(Cl)cc1)c1ccc(-n2cccn2)cc1 yielded an IC50 of 7.76 mg/L (≈ 25.1 µM). Work on O=C(/C=C/c1ccc(Cl)cc1)c1ccc(-n2ccnc2)cc1 yielded an IC50 of 8.26 mg/L (≈ 26.8 µM). O=C(/C=C/c1ccc(Cl)cc1)c1ccc(-n2cncn2)cc1 was tested, and the IC50 was 1.52 mg/L (≈ 4.91 µM). For COc1ccc(/C=C/C(=O)c2ccc(-n3nnc4ccccc43)cc2)cc1, the IC50 was 6.8 mg/L (≈ 19.1 µM). With COc1cc(/C=C/C(=O)c2ccc(N3CCCCC3)cc2)cc(OC)c1OC the IC50 was 7.16 mg/L (≈ 18.8 µM). In the case of COc1cc(/C=C/C(=O)c2ccc(N3CCOCC3)cc2)cc(OC)c1OC, the IC50 is reported as 4.6 mg/L (≈ 12 µM). Work on COc1cc(/C=C/C(=O)c2ccc(-n3cncn3)cc2)cc(OC)c1OC yielded an IC50 of 8.03 mg/L (≈ 22 µM). O=C(/C=C/c1ccc(Cl)cc1)c1ccc(-n2cccc2)cc1 gave an IC50 of 2.93 mg/L (≈ 9.52 µM). COc1ccc(/C=C/C(=O)c2ccc(-n3cccn3)cc2)cc1 was tested, and the IC50 was 12.3 mg/L (≈ 40.5 µM). O=C(/C=C/c1ccc(Cl)cc1)c1ccc(N2CCOCC2)cc1 was tested, and the IC50 was 9.1 mg/L (≈ 27.8 µM). With COc1cc(/C=C/C(=O)c2ccc(-n3cccn3)cc2)cc(OC)c1OC the IC50 was 6 mg/L (≈ 16.5 µM). O=C(/C=C/c1ccc(Cl)cc1)c1ccc(-n2nnc3ccccc32)cc1 was tested, and the IC50 was 2.5 mg/L (≈ 6.95 µM).
